# The source made the active and inactive calls. No cut-off for these calls is given here.
# How the values were obtained:
# [1] = target: Voltage-dependent L-type calcium channel subunit alpha-1C (Homo sapiens, UniProt Q13936); experiment: Inhibition of Cav1.2 (unknown origin)
# [2] = Selectivity ratio of Ki for Rhesus monkey PDE2A3 transfected in AD293 cells cytosolic fraction to Ki for human PDE10A2 transfected in human AD293 cells cytosolic fraction; type: cell-based
# [3] = In vivo receptor occupancy at PDE10A receptor in MK-801-induced psychosis rat model striatum at 0.75 mg/kg, po administered 1 hr prior to MK-801 administration and measured after 90 mins; type: functional; settings: time 2.5 hrs
# In short: (§1)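 Rats in the MK-801 locomotor study were dosed orally at 0.25, 0.50 or 0.75 mg/kg. Plasma was taken 2.5 h post dose and drug levels measured. Striatal PDE10A occupancy was derived from plasma concentration using the [3H]MK-8193 ex vivo occupancy relation. n = 8/group; mean (SEM).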
# [4] = In vivo receptor occupancy at PDE10A receptor in MK-801-induced psychosis rat model striatum at 0.25 mg/kg, po administered 1 hr prior to MK-801 administration and measured after 90 mins; type: functional; settings: time 2.5 hrs; in short: as §1
# [5] = Inhibition of IKS channel (unknown origin); set-up: species or system Homo sapiens
# [6] = Half life in Rhesus monkey at 0.5 mg/kg, iv by LC-MS/MS analysis; type: ADME, organism-based, Macaca mulatta; settings: in vivo
# In short: (§2)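 IV bolus in DMSO/PEG400 (1:1). Male Wistar–Hannover rats (n = 3, ~300 g): 2 mg/kg via jugular cannula, sampled 0.03–24 h. Male rhesus (n = 3): 0.5 mg/kg into saphenous or cephalic vein, sampled to 24 h. Plasma (EDTA) analysed by LC-MS/MS after acetonitrile precipitation. Non-compartmental analysis; CL = dose/AUC0-inf; t1/2 from log-linear regression of the terminal phase. Values are means.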
# [7] = target: Voltage-gated inwardly rectifying potassium channel KCNH2 (Homo sapiens, UniProt Q12809); experiment: Displacement of MK499 from hERG; type: toxicity
# Chain of Voltage-gated inwardly rectifying potassium channel KCNH2 (Q12809 whole entry): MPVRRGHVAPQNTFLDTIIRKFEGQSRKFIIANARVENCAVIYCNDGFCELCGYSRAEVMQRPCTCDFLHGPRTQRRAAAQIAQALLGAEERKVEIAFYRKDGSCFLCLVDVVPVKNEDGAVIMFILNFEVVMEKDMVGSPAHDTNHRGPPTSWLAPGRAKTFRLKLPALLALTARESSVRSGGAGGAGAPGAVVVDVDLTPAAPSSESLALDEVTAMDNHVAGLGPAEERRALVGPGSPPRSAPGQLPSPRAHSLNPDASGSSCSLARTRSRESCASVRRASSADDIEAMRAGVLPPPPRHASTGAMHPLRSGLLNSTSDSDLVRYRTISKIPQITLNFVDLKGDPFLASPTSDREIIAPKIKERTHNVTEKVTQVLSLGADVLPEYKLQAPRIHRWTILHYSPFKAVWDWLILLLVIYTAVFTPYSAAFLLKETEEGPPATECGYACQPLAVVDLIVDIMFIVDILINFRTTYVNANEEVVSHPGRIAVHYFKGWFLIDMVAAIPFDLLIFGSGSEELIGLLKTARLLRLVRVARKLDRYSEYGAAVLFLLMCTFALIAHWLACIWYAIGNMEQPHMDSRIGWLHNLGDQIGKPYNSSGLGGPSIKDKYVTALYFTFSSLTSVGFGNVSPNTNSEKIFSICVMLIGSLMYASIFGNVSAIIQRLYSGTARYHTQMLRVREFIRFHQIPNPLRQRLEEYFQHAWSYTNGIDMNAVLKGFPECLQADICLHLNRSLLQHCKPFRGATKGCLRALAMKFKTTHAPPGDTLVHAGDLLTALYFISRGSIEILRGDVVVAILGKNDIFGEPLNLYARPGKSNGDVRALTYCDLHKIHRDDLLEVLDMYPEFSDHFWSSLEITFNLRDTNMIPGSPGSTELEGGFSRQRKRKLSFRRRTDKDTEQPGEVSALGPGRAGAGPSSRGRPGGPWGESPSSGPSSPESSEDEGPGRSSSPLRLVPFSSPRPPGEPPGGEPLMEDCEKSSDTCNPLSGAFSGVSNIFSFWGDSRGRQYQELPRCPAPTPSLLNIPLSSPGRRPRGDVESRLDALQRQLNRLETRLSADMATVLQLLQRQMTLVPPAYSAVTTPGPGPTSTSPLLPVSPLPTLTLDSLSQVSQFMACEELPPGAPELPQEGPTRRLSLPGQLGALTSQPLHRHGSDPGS
# P-gp (ABCB1) [8] = target: P-gp (ABCB1) (Rattus norvegicus, UniProt P43245); experiment: Substrate activity at rat P-gp assessed as efflux ratio; type: ADME
# Chain of P-gp (ABCB1) (Rattus norvegicus, UniProt P43245) (P43245 whole entry): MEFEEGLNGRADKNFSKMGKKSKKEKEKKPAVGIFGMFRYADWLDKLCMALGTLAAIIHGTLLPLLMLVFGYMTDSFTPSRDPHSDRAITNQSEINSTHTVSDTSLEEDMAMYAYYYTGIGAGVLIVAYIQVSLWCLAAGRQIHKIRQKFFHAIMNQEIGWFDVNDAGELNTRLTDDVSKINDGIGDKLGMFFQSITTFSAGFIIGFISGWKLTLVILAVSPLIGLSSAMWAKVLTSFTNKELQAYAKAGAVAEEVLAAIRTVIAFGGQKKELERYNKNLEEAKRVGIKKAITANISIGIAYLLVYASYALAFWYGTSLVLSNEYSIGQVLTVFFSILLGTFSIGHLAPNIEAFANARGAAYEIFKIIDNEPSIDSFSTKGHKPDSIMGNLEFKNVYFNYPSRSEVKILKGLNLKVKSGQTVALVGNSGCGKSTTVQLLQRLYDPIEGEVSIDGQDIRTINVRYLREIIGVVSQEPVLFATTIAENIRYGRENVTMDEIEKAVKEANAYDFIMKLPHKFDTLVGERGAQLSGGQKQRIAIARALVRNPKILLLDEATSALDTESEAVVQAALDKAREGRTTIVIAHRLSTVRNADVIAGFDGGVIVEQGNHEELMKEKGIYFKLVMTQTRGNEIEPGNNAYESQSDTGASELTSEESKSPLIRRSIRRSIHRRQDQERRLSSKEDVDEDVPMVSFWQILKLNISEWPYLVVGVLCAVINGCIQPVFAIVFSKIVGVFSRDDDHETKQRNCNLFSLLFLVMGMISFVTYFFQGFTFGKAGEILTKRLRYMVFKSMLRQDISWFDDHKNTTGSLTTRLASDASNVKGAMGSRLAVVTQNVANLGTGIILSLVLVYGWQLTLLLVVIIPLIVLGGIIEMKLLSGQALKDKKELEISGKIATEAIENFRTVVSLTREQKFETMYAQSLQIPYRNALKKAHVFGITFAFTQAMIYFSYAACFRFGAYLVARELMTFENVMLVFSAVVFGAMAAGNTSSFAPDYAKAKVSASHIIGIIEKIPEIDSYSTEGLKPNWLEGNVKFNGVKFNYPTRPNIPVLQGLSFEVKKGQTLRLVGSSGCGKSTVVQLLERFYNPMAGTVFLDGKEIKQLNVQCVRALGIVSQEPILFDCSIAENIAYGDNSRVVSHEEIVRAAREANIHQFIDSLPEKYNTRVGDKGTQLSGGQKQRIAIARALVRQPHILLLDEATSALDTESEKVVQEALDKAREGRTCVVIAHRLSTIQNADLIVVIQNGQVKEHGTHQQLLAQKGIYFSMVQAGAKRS
# [9] = target: cAMP and cAMP-inhibited cGMP 3',5'-cyclic phosphodiesterase 10A (Homo sapiens, UniProt Q9Y233); experiment: Binding affinity to human full length His-tagged PDE10A2 assessed as on-rate constant by surface plasmon resonance analysis
# Chain of cAMP and cAMP-inhibited cGMP 3',5'-cyclic phosphodiesterase 10A (Q9Y233 whole entry): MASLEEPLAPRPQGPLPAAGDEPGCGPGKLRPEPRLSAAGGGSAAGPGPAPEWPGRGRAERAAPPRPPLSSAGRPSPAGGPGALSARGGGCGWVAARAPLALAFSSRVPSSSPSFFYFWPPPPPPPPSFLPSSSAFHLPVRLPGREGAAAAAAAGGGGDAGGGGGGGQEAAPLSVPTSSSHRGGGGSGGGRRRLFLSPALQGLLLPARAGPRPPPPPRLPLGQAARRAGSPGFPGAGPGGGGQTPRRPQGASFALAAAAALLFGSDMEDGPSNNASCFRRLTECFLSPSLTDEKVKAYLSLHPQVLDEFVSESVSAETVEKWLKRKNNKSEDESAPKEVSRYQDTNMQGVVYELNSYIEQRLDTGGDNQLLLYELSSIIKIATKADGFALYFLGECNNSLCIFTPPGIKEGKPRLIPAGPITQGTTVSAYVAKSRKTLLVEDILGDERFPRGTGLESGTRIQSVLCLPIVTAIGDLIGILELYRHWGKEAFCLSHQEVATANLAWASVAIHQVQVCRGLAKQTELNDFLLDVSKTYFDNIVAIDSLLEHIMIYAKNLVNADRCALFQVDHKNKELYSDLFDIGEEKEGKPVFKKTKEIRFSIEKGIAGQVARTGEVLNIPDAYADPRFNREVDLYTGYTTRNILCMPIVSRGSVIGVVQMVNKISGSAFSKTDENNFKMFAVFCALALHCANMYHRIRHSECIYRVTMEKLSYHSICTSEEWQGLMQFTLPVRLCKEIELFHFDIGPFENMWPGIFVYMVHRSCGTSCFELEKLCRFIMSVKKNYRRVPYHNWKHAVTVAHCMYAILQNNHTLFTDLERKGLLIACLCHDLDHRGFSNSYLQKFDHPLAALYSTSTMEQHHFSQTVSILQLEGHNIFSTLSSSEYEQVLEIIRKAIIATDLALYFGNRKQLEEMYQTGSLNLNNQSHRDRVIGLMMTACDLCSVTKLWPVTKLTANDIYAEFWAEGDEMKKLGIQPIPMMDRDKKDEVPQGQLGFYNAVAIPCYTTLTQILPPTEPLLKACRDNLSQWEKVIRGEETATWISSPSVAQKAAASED
# [10] = Mutagenicity in Salmonella typhimurium by Ames test; type: toxicity; settings: salmonella enterica subsp. enterica serovar typhimurium
# [11] = Selectivity ratio of Ki for N-terminal GST-tagged full length human recombinant PDE9A2 expressed in baculovirus-infected Sf9 cells to Ki for human PDE10A2 transfected in human AD293 cells cytosolic fraction
# [12] = In vivo receptor occupancy at PDE10A receptor in rat striatum at 0.16 mg/kg, po measured after 1 hr; type: functional
# In short: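 Striatal PDE10A occupancy in rats given the compound orally during the novel object recognition test. Occupancy was not measured directly but derived from plasma concentration taken 1 h post dose. n = 4/group, reported as mean (SEM).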
# [13] = Selectivity ratio of Ki for N-terminal GST-tagged human recombinant PDE5A1 (1 to 875 residues) expressed in baculovirus-infected Sf9 cells to Ki for human PDE10A2 transfected in human AD293 cells cytosolic fraction
# [14] = Substrate activity at monkey P-gp assessed as efflux ratio; type: ADME, Macaca mulatta; settings: rhesus monkey
# [15] = Plasma clearance in Rhesus monkey at 0.5 mg/kg, iv by LC-MS/MS analysis; type: ADME, organism-based, Macaca mulatta; in short: as §2
# [16] = Plasma clearance in Wistar-Hannover rat at 2 mg/kg, iv by LC-MS/MS analysis; type: ADME, organism-based; in short: as §2
# [17] = Lipophilicity, log D of the compound; type: physicochemical; settings: octanol/water
# Rattus norvegicus = experiment: Cognitive-enhancing activity in rat assessed as improvement in novel object recognition at 0.16 to 0.25 mg/kg, po measured after 1 hr by novel object recognition test; type: functional, organism-based; settings: dose 0.16-0.25 mg/kg
# In short: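 Novel object recognition in rats: oral dosing, then discrimination of a novel object from one seen 48 h earlier. Doses 0.08–0.25 mg/kg; donepezil 0.56 mg/kg as positive control. Groups compared with vehicle (p < 0.05). Plasma for exposure taken 1 h post dose, n = 4/group.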
# [18] = target: T1, Nuclear receptor subfamily 1 group I member 2 (Homo sapiens, UniProt O75469); experiment: Activation of PXR (unknown origin) assessed as CYP3A4 induction; type: ADME
# T1 sequence (O75469 whole entry): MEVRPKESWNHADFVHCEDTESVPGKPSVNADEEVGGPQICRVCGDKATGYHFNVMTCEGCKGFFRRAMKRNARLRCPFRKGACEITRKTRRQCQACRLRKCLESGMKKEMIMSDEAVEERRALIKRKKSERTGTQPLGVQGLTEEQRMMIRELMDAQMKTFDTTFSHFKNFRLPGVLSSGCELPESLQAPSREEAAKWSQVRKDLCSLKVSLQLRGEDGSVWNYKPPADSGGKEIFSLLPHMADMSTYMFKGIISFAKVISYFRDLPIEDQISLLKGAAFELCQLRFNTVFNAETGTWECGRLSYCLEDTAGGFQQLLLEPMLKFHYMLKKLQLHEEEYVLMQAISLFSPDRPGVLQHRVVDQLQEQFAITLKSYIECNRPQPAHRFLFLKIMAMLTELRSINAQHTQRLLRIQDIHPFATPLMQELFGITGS
# [19] = In vivo receptor occupancy at PDE10A receptor in MK-801-induced psychosis rat model striatum at 0.5 mg/kg, po administered 1 hr prior to MK-801 administration and measured after 90 mins; type: functional; settings: time 2.5 hrs; in short: as §1
# [20] = Plasma concentration in rat at 0.16 mg/kg, po measured after 1 hr; type: ADME, organism-based
# In short: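 Rat novel object recognition (episodic memory) study, orally dosed. Plasma drawn 1 h post dose at end of the experiment for compound level. n = 4/group, reported as mean (SEM).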
# [21] = Selectivity ratio of Ki for N-terminal His-GST-tagged human recombinant PDE3A(669 to 1141 residues) expressed in baculovirus-infected Sf9 cells to Ki for human PDE10A2 transfected in human AD293 cells cytosolic fraction
# [22] = Protein binding in rat plasma; type: ADME, cell-free
# [23] = Selectivity ratio of Ki for N-terminal GST-tagged human recombinant PDE11A4 (1 to 943 residues) expressed in baculovirus-infected Sf9 cells to Ki for human PDE10A2 transfected in human AD293 cells cytosolic fraction
# P-gp (ABCB1) [24] = target: P-gp (ABCB1) (Homo sapiens, UniProt P08183); experiment: Substrate activity at human P-gp assessed as efflux ratio; type: ADME; settings: not told
# Chain of P-gp (ABCB1) (Homo sapiens, UniProt P08183) (P08183 whole entry): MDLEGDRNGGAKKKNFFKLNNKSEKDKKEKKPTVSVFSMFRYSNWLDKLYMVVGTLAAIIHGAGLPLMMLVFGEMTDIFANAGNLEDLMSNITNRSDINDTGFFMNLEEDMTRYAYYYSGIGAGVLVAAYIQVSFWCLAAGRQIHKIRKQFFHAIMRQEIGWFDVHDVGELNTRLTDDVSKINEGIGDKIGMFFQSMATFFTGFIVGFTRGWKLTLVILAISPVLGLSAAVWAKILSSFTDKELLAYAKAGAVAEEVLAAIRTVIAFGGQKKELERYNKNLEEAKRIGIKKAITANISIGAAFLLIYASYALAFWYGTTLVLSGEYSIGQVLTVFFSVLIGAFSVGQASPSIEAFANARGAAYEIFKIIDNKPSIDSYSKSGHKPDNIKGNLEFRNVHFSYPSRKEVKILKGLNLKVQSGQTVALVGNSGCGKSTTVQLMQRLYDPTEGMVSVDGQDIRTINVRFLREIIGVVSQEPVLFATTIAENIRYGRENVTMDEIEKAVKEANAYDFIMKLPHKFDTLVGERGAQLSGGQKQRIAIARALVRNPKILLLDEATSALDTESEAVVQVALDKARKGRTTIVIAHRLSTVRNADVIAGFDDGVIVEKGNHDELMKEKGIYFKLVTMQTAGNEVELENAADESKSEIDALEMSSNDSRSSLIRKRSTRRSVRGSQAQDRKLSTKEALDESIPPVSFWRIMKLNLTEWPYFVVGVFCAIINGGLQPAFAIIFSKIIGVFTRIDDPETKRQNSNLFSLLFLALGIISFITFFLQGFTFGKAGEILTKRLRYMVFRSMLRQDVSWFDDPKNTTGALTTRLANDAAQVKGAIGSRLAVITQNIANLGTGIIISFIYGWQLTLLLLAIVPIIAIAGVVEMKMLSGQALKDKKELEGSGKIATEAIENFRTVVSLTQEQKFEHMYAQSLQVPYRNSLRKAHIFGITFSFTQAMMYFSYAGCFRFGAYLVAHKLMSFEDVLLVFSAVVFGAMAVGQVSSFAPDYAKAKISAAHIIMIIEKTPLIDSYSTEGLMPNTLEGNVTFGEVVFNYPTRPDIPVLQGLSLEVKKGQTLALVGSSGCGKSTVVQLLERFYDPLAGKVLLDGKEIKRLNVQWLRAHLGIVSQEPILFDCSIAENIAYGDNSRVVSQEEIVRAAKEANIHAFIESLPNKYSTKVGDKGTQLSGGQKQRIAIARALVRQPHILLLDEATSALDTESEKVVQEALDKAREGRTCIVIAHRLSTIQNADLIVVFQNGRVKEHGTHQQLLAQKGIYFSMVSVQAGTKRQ
# [25] = Unbound plasma clearance in rat; type: ADME; settings: in vivo
# In short: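 Rat unbound clearance (CLu) was calculated by dividing the measured rat plasma clearance by the rat plasma free fraction.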
smiles,measurement,setting,value
Cc1ccc([C@H]2C[C@@H]2COc2cc(NCc3nnc(C)s3)nc(C)n2)nc1 [MK-8189],IC50,[1],> 30 µM
same,Ratio Ki,[2],> 500000
same,Occ,[3],50%
same,Occ,[4],25%
same,IC50,[5],> 30 µM
same,t1/2,[6],4.2 h
same,IC50,[7],33 µM
same,efflux ratio,P-gp (ABCB1) [8],2.6
same,K,[9],8 10^7/M/s
same,Activity,[10],Non-Toxic
same,Ratio Ki,[11],> 500000
same,Occ,[12],29%
same,Ratio Ki,[13],> 500000
same,Ratio,[14],< 2
same,clearance,[15],9.3 mL/min/kg
same,clearance,[16],21.3 mL/min/kg
same,logD,[17],2.1
same,Activity,Rattus norvegicus,Active
same,EC50,[18],> 30 µM
same,Occ,[19],41%
same,concentration at 1 h,[20],18 nM
same,Ratio Ki,[21],> 500000
same,PPB,[22],91.8%
same,Ratio Ki,[23],> 500000
same,efflux ratio,P-gp (ABCB1) [24],< 2
same,CL free,[25],260 mL/min/kg

# — ChEMBL document CHEMBL5316310, “Discovery of MK-8189, a Highly Potent and Selective PDE10A Inhibitor for the Treatment of Schizophrenia” (J Med Chem, 2023)
